According to ChEMBL document CHEMBL1629612, “Characterization and sequence analysis of extended-spectrum-{beta}-lactamase-encoding genes from Escherichia coli, Klebsiella pneumoniae, and Proteus mirabilis isolates collected during tigecycline phase 3 clinical trials” (2009):

Columns and labels:
Format in all cases: functional
Klebsiella pneumoniae [1] = experiment: Antimicrobial activity against Klebsiella pneumoniae expressing beta-lactamase SHV by Etest based on multiple determinants
Outline: (§1)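 Clinical isolates from tigecycline phase 3 trials were received as frozen primary cultures. Repeat isolates from one patient were riboprinted, and only the first of identical strains was kept. β-lactamase genes were assigned by PCR against control strains, plus isoelectric focusing. ESBL confirmation used Etest ESBL strips carrying ceftazidime or cefotaxime with clavulanic acid, read per the manufacturer's instructions.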

Escherichia coli [2] = experiment: Antimicrobial activity against Escherichia coli expressing beta-lactamase CTX and SHV by Etest
Outline: (§2)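 Clinical isolates from tigecycline phase 3 trials were received as frozen primary cultures. Serial isolates from one patient were riboprinted, and only the first of identical strains was kept. β-Lactamase genes were assigned by PCR. ESBL confirmation used Etest ESBL strips carrying ceftazidime or cefotaxime, alone and combined with clavulanic acid, following the strip maker's instructions.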

Klebsiella pneumoniae [3] = experiment: Antimicrobial activity against Klebsiella pneumoniae expressing beta-lactamase CTX by Etest based on single determinant; outline: as §1
Escherichia coli [4] = experiment: Antimicrobial activity against Escherichia coli expressing beta-lactamase AmpC by Etest; outline: as §2
Escherichia coli [5] = experiment: Antimicrobial activity against Escherichia coli extended-spectrum beta-lactamase producing isolate by Etest; outline: as §2
Klebsiella pneumoniae [6] = experiment: Antimicrobial activity against Klebsiella pneumoniae expressing extended-spectrum beta-lactamase and beta-lactamase AmpC by Etest; outline: as §2
Escherichia coli [7] = experiment: Antimicrobial activity against Escherichia coli expressing beta-lactamase CTX by Etest based on multiple determinants; outline: as §2
Escherichia coli [8] = experiment: Antimicrobial activity against Escherichia coli expressing beta-lactamase CTX by Etest based on single determinant; outline: as §2
Proteus mirabilis [9] = experiment: Antimicrobial activity against Proteus mirabilis expressing beta-lactamase AmpC by Etest; outline: as §1
Escherichia coli [10] = experiment: Antimicrobial activity against Escherichia coli expressing beta-lactamase AmpC and extended-spectrum beta-lactamase by Etest; outline: as §2
Klebsiella pneumoniae [11] = experiment: Antimicrobial activity against Klebsiella pneumoniae expressing beta-lactamase SHV and CTX by Etest; outline: as §1
Klebsiella pneumoniae [12] = experiment: Antimicrobial activity against Klebsiella pneumoniae expressing beta-lactamase CTX by Etest based on multiple determinants; outline: as §1
Proteus mirabilis [13] = experiment: Antimicrobial activity against Proteus mirabilis extended-spectrum beta-lactamase producing isolate by Etest; outline: as §1
Klebsiella pneumoniae [14] = experiment: Antimicrobial activity against Klebsiella pneumoniae expressing beta-lactamase DHA by Etest; outline: as §2
Klebsiella pneumoniae [15] = experiment: Antimicrobial activity against Klebsiella pneumoniae extended-spectrum beta-lactamase producing isolate by Etest; outline: as §1
Proteus mirabilis [16] = experiment: Antimicrobial activity against Proteus mirabilis expressing extended-spectrum beta-lactamase by Etest based on multiple determinants; outline: as §1
Klebsiella pneumoniae [17] = experiment: Antimicrobial activity against Klebsiella pneumoniae expressing beta-lactamase SHV by Etest based on single determinant; outline: as §1
Proteus mirabilis [18] = experiment: Antimicrobial activity against Proteus mirabilis expressing extended-spectrum beta-lactamase by Etest based on single determinant; outline: as §1
Escherichia coli [19] = experiment: Antimicrobial activity against Escherichia coli expressing beta-lactamase SHV by Etest; outline: as §2

C[C@@H](O)[C@H]1C(=O)N2C(C(=O)O)=C(SCCNC=N)C[C@H]12 [IMIPENEM ANHYDROUS]
2 µg/mL: MIC50 (Proteus mirabilis [13]) | MIC (Proteus mirabilis [16])
≤ 0.12 µg/mL: MIC50 (Escherichia coli [2]) | MIC50 (Escherichia coli [5]) | MIC50 (Escherichia coli [7]) | MIC50 (Escherichia coli [8])
1 µg/mL: MIC (Proteus mirabilis [9]) | MIC90 (Klebsiella pneumoniae [15]) | MIC90 (Klebsiella pneumoniae [17])
0.5 µg/mL: MIC90 (Klebsiella pneumoniae [3]) | MIC90 (Escherichia coli [10]) | MIC90 (Klebsiella pneumoniae [11]) | MIC90 (Klebsiella pneumoniae [12]) | MIC (Klebsiella pneumoniae [14]) | MIC (Proteus mirabilis [18])
0.06 µg/mL: MIC (Klebsiella pneumoniae [6])
0.12 µg/mL: MIC (Klebsiella pneumoniae [1]) | MIC (Escherichia coli [4])
4 µg/mL: MIC90 (Proteus mirabilis [13])
0.25 µg/mL: MIC90 (Escherichia coli [2]) | MIC50 (Klebsiella pneumoniae [3]) | MIC90 (Escherichia coli [5]) | MIC90 (Escherichia coli [7]) | MIC90 (Escherichia coli [8]) | MIC50 (Escherichia coli [10]) | MIC50 (Klebsiella pneumoniae [11]) | MIC50 (Klebsiella pneumoniae [12]) | MIC50 (Klebsiella pneumoniae [15]) | MIC50 (Klebsiella pneumoniae [17])

C[C@H]1COc2c(N3CCN(C)CC3)c(F)cc3c(=O)c(C(=O)O)cn1c23.C[C@H]1COc2c(N3CCN(C)CC3)c(F)cc3c(=O)c(C(=O)O)cn1c23.O [LEVOFLOXACIN]
4 µg/mL: MIC50 (Klebsiella pneumoniae [3]) | MIC (Proteus mirabilis [9]) | MIC50 (Klebsiella pneumoniae [12])
0.12 µg/mL: MIC (Klebsiella pneumoniae [1]) | MIC (Proteus mirabilis [18])
16 µg/mL: MIC50 (Escherichia coli [2]) | MIC50 (Escherichia coli [5]) | MIC50 (Escherichia coli [8]) | MIC50 (Escherichia coli [10]) | MIC90 (Klebsiella pneumoniae [12]) | MIC90 (Klebsiella pneumoniae [17])
0.5 µg/mL: MIC50 (Klebsiella pneumoniae [11]) | MIC50 (Klebsiella pneumoniae [17])
2 µg/mL: MIC (Klebsiella pneumoniae [6]) | MIC50 (Klebsiella pneumoniae [15]) | MIC (Proteus mirabilis [16])
8 µg/mL: MIC50 (Proteus mirabilis [13])
> 16 µg/mL: MIC90 (Escherichia coli [2]) | MIC90 (Klebsiella pneumoniae [3]) | MIC90 (Escherichia coli [5]) | MIC50 (Escherichia coli [7]) | MIC90 (Escherichia coli [7]) | MIC90 (Escherichia coli [8]) | MIC90 (Escherichia coli [10]) | MIC90 (Klebsiella pneumoniae [11]) | MIC90 (Proteus mirabilis [13]) | MIC90 (Klebsiella pneumoniae [15])

CN(C)c1ccc(O)c2c1C[C@H]1C[C@H]3[C@H](N(C)C)C(O)=C(C(N)=O)C(=O)[C@@]3(O)C(O)=C1C2=O [MINOCYCLINE]
8 µg/mL: MIC50 (Klebsiella pneumoniae [11])
1 µg/mL: MIC (Escherichia coli [4])
2 µg/mL: MIC (Klebsiella pneumoniae [1]) | MIC (Escherichia coli [19])
> 64 µg/mL: MIC90 (Escherichia coli [10]) | MIC90 (Proteus mirabilis [13])
32 µg/mL: MIC90 (Klebsiella pneumoniae [3]) | MIC90 (Escherichia coli [5]) | MIC90 (Escherichia coli [7]) | MIC90 (Escherichia coli [8])
16 µg/mL: MIC90 (Escherichia coli [2]) | MIC (Proteus mirabilis [9]) | MIC90 (Klebsiella pneumoniae [12]) | MIC (Proteus mirabilis [16]) | MIC (Proteus mirabilis [18])
4 µg/mL: MIC50 (Escherichia coli [2]) | MIC50 (Klebsiella pneumoniae [3]) | MIC50 (Escherichia coli [5]) | MIC (Klebsiella pneumoniae [6]) | MIC50 (Escherichia coli [7]) | MIC50 (Escherichia coli [8]) | MIC50 (Escherichia coli [10]) | MIC50 (Klebsiella pneumoniae [12]) | MIC (Klebsiella pneumoniae [14]) | MIC50 (Klebsiella pneumoniae [15]) | MIC50 (Klebsiella pneumoniae [17])
64 µg/mL: MIC90 (Klebsiella pneumoniae [11]) | MIC50 (Proteus mirabilis [13]) | MIC90 (Klebsiella pneumoniae [15]) | MIC90 (Klebsiella pneumoniae [17])

CN(C)c1cc(NC(=O)CNC(C)(C)C)c(O)c2c1C[C@H]1C[C@H]3[C@H](N(C)C)C(O)=C(C(N)=O)C(=O)[C@@]3(O)C(O)=C1C2=O [TIGECYCLINE]
0.5 µg/mL: MIC (Klebsiella pneumoniae [1]) | MIC90 (Escherichia coli [2]) | MIC90 (Escherichia coli [5]) | MIC (Klebsiella pneumoniae [6]) | MIC50 (Escherichia coli [7]) | MIC90 (Escherichia coli [7]) | MIC90 (Escherichia coli [8]) | MIC90 (Escherichia coli [10]) | MIC50 (Klebsiella pneumoniae [11]) | MIC50 (Klebsiella pneumoniae [12]) | MIC (Klebsiella pneumoniae [14]) | MIC50 (Klebsiella pneumoniae [15]) | MIC (Proteus mirabilis [16]) | MIC50 (Klebsiella pneumoniae [17])
1 µg/mL: MIC50 (Klebsiella pneumoniae [3]) | MIC90 (Klebsiella pneumoniae [12]) | MIC90 (Klebsiella pneumoniae [17])
16 µg/mL: MIC90 (Proteus mirabilis [13])
0.12 µg/mL: MIC (Escherichia coli [19])
0.25 µg/mL: MIC (Escherichia coli [2]) | MIC50 (Escherichia coli [2]) | MIC (Escherichia coli [4]) | MIC50 (Escherichia coli [5]) | MIC50 (Escherichia coli [8]) | MIC50 (Escherichia coli [10])
2 µg/mL: MIC90 (Klebsiella pneumoniae [3]) | MIC (Proteus mirabilis [9]) | MIC90 (Klebsiella pneumoniae [11]) | MIC50 (Proteus mirabilis [13]) | MIC90 (Klebsiella pneumoniae [15]) | MIC (Proteus mirabilis [18])

NC[C@H]1O[C@H](O[C@H]2[C@H](O)[C@@H](O[C@H]3O[C@H](CO)[C@@H](O)[C@H](N)[C@H]3O)[C@H](N)C[C@@H]2N)[C@H](N)C[C@@H]1O [TOBRAMYCIN]
0.25 µg/mL: MIC (Klebsiella pneumoniae [6]) | MIC (Escherichia coli [19])
8 µg/mL: MIC50 (Proteus mirabilis [13])
4 µg/mL: MIC (Proteus mirabilis [9]) | MIC (Proteus mirabilis [16])
1 µg/mL: MIC (Escherichia coli [4])
0.5 µg/mL: MIC (Klebsiella pneumoniae [1]) | MIC (Proteus mirabilis [18])
> 32 µg/mL: MIC90 (Escherichia coli [2]) | MIC90 (Klebsiella pneumoniae [3]) | MIC90 (Escherichia coli [5]) | MIC90 (Escherichia coli [7]) | MIC90 (Escherichia coli [8]) | MIC90 (Escherichia coli [10]) | MIC90 (Klebsiella pneumoniae [11]) | MIC90 (Klebsiella pneumoniae [12]) | MIC90 (Proteus mirabilis [13]) | MIC90 (Klebsiella pneumoniae [15]) | MIC90 (Klebsiella pneumoniae [17])
32 µg/mL: MIC50 (Escherichia coli [2]) | MIC50 (Escherichia coli [5]) | MIC50 (Escherichia coli [7]) | MIC50 (Escherichia coli [8]) | MIC50 (Klebsiella pneumoniae [11]) | MIC50 (Klebsiella pneumoniae [12]) | MIC50 (Klebsiella pneumoniae [15])
16 µg/mL: MIC50 (Klebsiella pneumoniae [3]) | MIC50 (Escherichia coli [10]) | MIC (Klebsiella pneumoniae [14]) | MIC50 (Klebsiella pneumoniae [17])
